High-throughput results as filed in PubChem BioAssay.
In the library only some 1.6% were active in any assay of this set; here they are far more common.
TLR4-MyD88 BLA = inhibitors of TLR4-MyD88 association in cells, primary screen, cell-based, HeLa CL3-4, BLA complementation, FRET ratio; AID 861, 2007; inhibition, % at 8.4 µM; HeLa CL3-4 TLR4/MyD88 BLA complementation; actives 0.18% (n = 200,000); in the data active means inhibition above about 25%;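 further: 0% = vehicle and 100% = reference inhibitor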
NOD2-RIPK2 inh = NOD2-RIPK2 binding disruptors in cells, primary screen, fluorescence, CHO cells, BLA complementation. Receptor-interacting serine/threonine-protein kinase 2 (Homo sapiens), O43353. CCF4 ratio. inhibition, % at 4.98 µM. actives 0.38% (n = 360,000). AID 624267, 2012; in the data active means inhibition above about 21%;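 further: 0% = vehicle only and 100% = reference blocker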
Hep lipid drop = inhibitors of hepatocyte lipid droplet formation, primary screen, imaging, high-throughput imaging, BODIPY stain. AML12 mouse hepatocytes, oleate lipid droplets. inhibition, % at 6.5 µM. actives 0.4% (n = 240,000);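 active means lipid droplet intensity inhibited by at least 50%, with more than 500 cells counted; inconclusive means wells with under 300 cells, treated as cytotoxic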
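Material: mouse AML12 hepatocyte cell line, fixed after treatment; Timing: compound with oleate, overnight; Technique: high-content imaging of BODIPY-stained droplets and DAPI nuclei; Probe or stimulus: oleate, 100 µM final; Dosing: compound at 6.5 µM only.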
TLR9-MyD88 block = inhibitors of TLR9-MyD88 association in cells, primary screen, cell-based, CHO, BLA complementation, fluorescence | inhibition, % at 4.98 µM | actives 0.21% (n = 340,000) | CCF4 FRET ratio | AID 504734, 2011 | Toll-like receptor 9 (Homo sapiens) + Myeloid differentiation primary response protein …;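 active means inhibition above the mean over all tested compounds plus 3 SD, cut at about 21% in these data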;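 further: 0% = DMSO only wells and 100% = clavulanate BLA inhibitor control wells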
SR-BI HDL uptake = inhibitors of SR-BI mediated HDL lipid uptake, primary screen, ldlA[mSR-BI] cells, fluorescence, single point; ldlA[mSR-BI] CHO cells, DiI-HDL uptake fluorescence, 3 h; inhibition, % at 12.5 µM; actives 0.96% (n = 320,000);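 active means mean replicate inhibition of at least 70% and a set share of replicates each scoring 70 or more; inconclusive means meets just one of the two criteria; inactive means fails both criteria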;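 further: 0% = median of neutral control wells and 100% = median of positive control wells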
SR-BI DiI-HDL act = activators of SR-BI mediated DiI-HDL uptake, primary screen, ldlA[mSR-BI] CHO cells, DiI fluorescence | 3 h; 100 = double the neutral-control signal | activation, % at 12.5 µM | actives 0.096% (n = 320,000) | AID 504775, 2011;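 active means mean replicate activation of at least 60% and every replicate at or above 60%; inconclusive means mean or all-replicate condition met, but not both; inactive means mean below 60% and not all replicates reaching 60%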;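 further: 0% = median plate neutral-control signal and 100% = twice that signal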
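Test system: SR-BI-overexpressing, LDLR-lacking CHO cells; Also added: labelled HDL, 10 µg/mL; Measured by: bottom-read cell fluorescence after medium removal, ex 550/em 595 nm; Timing: 3 h uptake period with compound, 37 °C; Buffer or medium: F12, 0.5% BSA, 25 mM HEPES; Doses: single compound concentration, delivered by pin transfer.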
TLR9-MyD88 cf = TLR9-MyD88 association inhibitors, retest, confirmation, cell-based, CHO, BLA complementation, fluorescence, triplicate; inhibition, % at 4.98 µM; shares compounds with TLR9-MyD88 block; actives 51% (n = 680); CCF4 FRET ratio;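 active means mean inhibition across three repeats above about 21% taken from the earlier screen, limit read from the data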;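 further: blue over green emission ratio reports constitutive TLR9 MyD88 association via BLA complementation; 0% = DMSO vehicle wells and 100% = clavulanate BLA inhibitor wells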
Target sequence (Q9NR96 whole entry, looked up): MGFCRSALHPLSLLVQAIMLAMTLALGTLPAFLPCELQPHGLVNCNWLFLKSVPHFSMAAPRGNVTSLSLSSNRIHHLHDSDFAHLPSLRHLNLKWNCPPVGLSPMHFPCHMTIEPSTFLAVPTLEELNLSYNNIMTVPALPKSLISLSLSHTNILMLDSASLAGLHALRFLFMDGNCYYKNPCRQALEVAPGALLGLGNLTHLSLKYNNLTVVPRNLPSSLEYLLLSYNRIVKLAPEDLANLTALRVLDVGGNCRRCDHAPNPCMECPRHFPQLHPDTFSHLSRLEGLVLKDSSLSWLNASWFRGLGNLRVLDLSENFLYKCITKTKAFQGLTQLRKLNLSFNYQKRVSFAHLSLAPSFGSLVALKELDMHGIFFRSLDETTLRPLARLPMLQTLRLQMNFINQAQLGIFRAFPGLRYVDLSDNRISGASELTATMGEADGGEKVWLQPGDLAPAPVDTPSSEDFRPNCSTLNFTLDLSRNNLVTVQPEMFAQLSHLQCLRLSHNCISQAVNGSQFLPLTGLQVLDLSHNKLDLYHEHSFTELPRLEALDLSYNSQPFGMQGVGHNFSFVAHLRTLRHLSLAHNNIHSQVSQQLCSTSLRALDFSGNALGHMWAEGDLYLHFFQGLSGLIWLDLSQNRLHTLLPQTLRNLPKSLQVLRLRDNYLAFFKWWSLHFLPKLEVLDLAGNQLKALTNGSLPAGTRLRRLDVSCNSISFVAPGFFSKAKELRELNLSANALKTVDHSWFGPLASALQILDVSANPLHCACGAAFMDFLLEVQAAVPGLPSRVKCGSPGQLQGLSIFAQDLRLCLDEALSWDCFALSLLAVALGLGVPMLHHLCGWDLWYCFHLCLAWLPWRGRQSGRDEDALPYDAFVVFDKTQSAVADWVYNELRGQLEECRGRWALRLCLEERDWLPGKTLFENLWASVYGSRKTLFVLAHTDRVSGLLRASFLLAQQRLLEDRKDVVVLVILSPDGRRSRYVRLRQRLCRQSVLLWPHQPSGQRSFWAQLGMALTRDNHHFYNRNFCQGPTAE
BLA counter-1 = beta-lactamase reporter inhibitors in CHO cells, artefact control for TLR9-MyD88 binding inhibitor project, cell-based, fluorescence; shares compounds with TLR9-MyD88 block; AID 540251, 2011; CHO-BLA cells, CCF4 FRET ratio, BLA reporter; actives 7% (n = 680); inhibition, % at 4.98 µM;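 active means mean inhibition above a 50% cutoff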;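 further: counterscreen of TLR9-MyD88 hits on CMV-driven BLA in CHO-K1 cells; 0% = DMSO alone and 100% = clavulanate blocking BLA; higher means less blue over green ratio so more BLA blockade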
TLR9 CHO tox = CHO cell viability loss – luminescence, single concentration, cytotoxicity control for TLR9-MyD88 binding inhibitor project; shares compounds with TLR9-MyD88 block; AID 588336, 2011; inhibition, % at 4.98 µM; actives 39% (n = 680); TLR9-MyD88 CHO cells cytotoxicity; in the data active means inhibition above about 11%
NOD2-RIPK2 conf = NOD2-RIPK2 binding disruptors, retest, confirmation, fluorescence, CHO cells, BLA complementation, triplicate; shares compounds with NOD2-RIPK2 inh; CCF4 FRET; inhibition, % at 4.98 µM; actives 70% (n = 1,200);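 active means mean inhibition across replicates above a set limit taken from the earlier primary screen, cut at about 21% in these data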;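 further: 0% = DMSO-only wells and the high end = clavulanate BLA-blocked wells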
BLA counter-2 = hits BLA reporter in NOD2-RIPK2 inhibitor counterscreen | inhibition, % at 4.98 µM | shares compounds with NOD2-RIPK2 inh | CHO BLA reporter, CCF4 FRET ratio | actives 57% (n = 1,200);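 active means mean inhibition above the low-control mean inhibition plus three low-control SD, cut at about 11% in these data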;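 further: 0% = DMSO only wells and 100% = clavulanate high control wells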
The depositor's hits bear a star; ? = inconclusive; . = not tested or not shown.

SMILES | TLR4-MyD88 BLA | NOD2-RIPK2 inh | Hep lipid drop | TLR9-MyD88 block | SR-BI HDL uptake | SR-BI DiI-HDL act | TLR9-MyD88 cf | BLA counter-1 | TLR9 CHO tox | NOD2-RIPK2 conf | BLA counter-2
CC(=O)Oc1ccc2cc(-c3nc4ccccc4n3C)c(=O)oc2c1 | 12 | 39* | . | 22* | -27 | 27 | 15 | 42 | 5 | 38* | 59*
Cc1ccc(SCC(=O)Nc2cccc(S(=O)(=O)N3CCOCC3)c2)cc1C | . | -2 | . | -6 | 31 | -31 | . | . | . | . | .
NS(=O)(=O)c1ccc(CCNC(=O)CSc2nc3ccsc3c(=O)n2C2CC2)cc1 | -1 | -12 | -11 | -6 | 11 | -11 | . | . | . | . | .
CC(=NNc1nc2ccccc2o1)c1ncccn1 | . | 27* | . | 26* | 36 | -36 | 20 | 10 | 99* | 34* | 30*
CCC(=O)c1ccc(OCC(=O)OCC(=O)NCCC2=CCCCC2)cc1 | . | 6 | . | 1 | -6 | 6 | . | . | . | . | .
CC(C)CNC(=O)COC(=O)c1c2c(nc3ccccc13)/C(=C\c1cccs1)CC2 | . | 47* | . | 30* | 19 | -19 | 46* | 54* | 12* | 70* | 77*
COc1ccc(NC(=O)/C(Cl)=C(/Cl)S(=O)Cc2ccccc2)cn1 (stereo unspecified) | 9 | 92* | -25 | 43* | 50 | -50 | 49* | 32 | 99* | 92* | 30*
COc1ccc([C@H]2CN(Cc3ccccc3)C(=O)[C@@H]2CC(=O)Nc2ccccc2)cc1 | . | 0 | . | 0 | . | . | . | . | . | . | .
CCCCCCSc1cc(-c2nc3cnccn3c2NCCCC)ccc1OC | . | 44* | . | 41* | 40 | -40 | 26* | 29 | 14* | 40* | 52*
Cc1ccccc1Oc1cc(-n2ncc(Cl)c(Cl)c2=O)ncn1 | -8 | 26* | -1 | 35* | 22 | -22 | 38* | 24 | 99* | 76* | -3
Cc1ccsc1/C=C1\Oc2cc(O)ccc2C1=O | . | 50* | . | 25* | . | . | 16 | 21 | 1 | 40* | 52*
Cc1nnc(SCCCn2c(N3CCN(c4ccccc4)CC3)nc3c2c(=O)[nH]c(=O)n3C)s1 | -5 | -12 | . | 4 | -12 | 12 | . | . | . | . | .
O=C(COc1cccc2ccccc12)N1CCN(c2ccccn2)CC1 | 1 | -9 | 27 | -1 | 9 | -9 | . | . | . | . | .
CCCNC(=O)c1ccc2c(=O)c(O)c(-c3ccc(Cl)c([N+](=O)[O-])c3)[nH]c2c1 | . | -13 | . | 4 | 69 | -69 | . | . | . | . | .
O=C(O)c1cccc(N2C(=O)C=CC2=O)c1 | . | -11 | . | -2 | . | . | . | . | . | . | .
COc1ccc2nc(C)cc(NCc3ccc(F)cc3)c2c1 | . | 24* | -8 | 38* | 1 | -1 | 22* | 18 | 30* | 45* | 44*
Cc1ccc(-c2nc(N)sc2C)cc1 | 2 | 6 | -7 | 1 | . | . | . | . | . | . | .
CCCCCCCNC(=O)C1(CC2CC(c3ccc(Cl)cc3)=NO2)CCN(C(=O)c2ccccc2)CC1 (stereo unspecified) | . | -1 | 0 | 6 | -3 | 3 | . | . | . | . | .
O=[N+]([O-])c1c(Nc2ccccc2O)cc(Cl)c2nonc12 | . | 83* | -8 | 33* | 25 | -25 | 56* | -6 | 100* | 97* | -8
COc1ccc(CCNC(=O)c2nn(C)c3c2CS(=O)(=O)c2ccccc2-3)cc1OC | . | -2 | 2 | 6 | 9 | -9 | . | . | . | . | .
COc1ccc(OC)c(C=Cc2ccc([N+](=O)[O-])cc2)c1 | . | 43* | . | 34* | . | . | 26* | 27 | 7 | 46* | 53*
O=C(c1ccccc1)c1ccccc1N1C(=O)C=CC1=O | . | 70* | -10 | 33* | . | . | 26* | 5 | 96* | 69* | 16*
Cc1ccc(S(=O)(=O)NC2=C(N3CCN(Cc4ccccc4)CC3)C(=O)c3ccccc3C2=O)cc1 | -9 | -3 | -1 | -19 | 27 | -27 | . | . | . | . | .
COc1cc(/C=C2\Oc3cc(O)ccc3C2=O)ccc1O | . | 44* | 6 | 31* | -19 | 19 | 15 | 19 | -2 | 43* | 47*
Nc1ccc(C#Cc2ccc3c(=O)c4ccccc4oc3c2)cc1 | . | 67* | . | 74* | 8 | -8 | 64* | 70* | 4 | 78* | 84*
COc1ccccc1NC(=O)N(Cc1cccs1)Cc1cc2cc3c(cc2[nH]c1=O)OCO3 | -11 | -12 | -32 | 1 | 39 | -39 | . | . | . | . | .
COc1ccccc1NC(=O)Cc1coc2cc(C)ccc12 | -2 | 3 | 3 | -4 | 14 | -14 | . | . | . | . | .
CC(=O)Nc1cc2c3c(cccc3c1)-c1ccccc1-2 | . | 22* | . | 24* | 33 | -33 | 17 | 15 | 1 | 19 | 36*
Cc1ccc(OC(=O)C2c3ccccc3Oc3ccccc32)cc1C | -2 | 0 | 8 | 7 | 5 | -5 | . | . | . | . | .
Cc1ccccc1C(=O)Nc1ccnn1C1CCN(Cc2ccccn2)CC1 | . | -8 | 20 | 3 | -25 | 25 | . | . | . | . | .
